In ChEMBL document CHEMBL3804761, “Synthesis of a stable and orally bioavailable englerin analogue” (Bioorg Med Chem Lett, 2016):

Legend:
Type in all cases: functional
[1] = tested on: KM12; experiment: Growth inhibition of human KM12 cells assessed as cell growth at 10 uM incubated for 48 hrs by sulforhodamine B assay relative to control; details: KM12, 48 h, read-out: Activity
Method in brief: (§1)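 Run in the standard NCI 60-cell-line screen. Cells were exposed to drug for two days, and the read-out was sulforhodamine B staining. Compound was tested at a single final concentration of 10 µM in every line, and results are reported as growth percent.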

[2] = Growth inhibition of human SF295 cells assessed as cell growth at 10 uM incubated for 48 hrs by sulforhodamine B assay relative to control; details: SF-295, 48 h, read-out: Activity; method in brief: as §1
[3] = Growth inhibition of human SNB75 cells assessed as cell growth at 10 uM incubated for 48 hrs by sulforhodamine B assay relative to control; details: SNB-75, 48 h, read-out: Activity; method in brief: as §1
[4] = Growth inhibition of human LOXIMVI cells assessed as cell growth at 10 uM incubated for 48 hrs by sulforhodamine B assay relative to control; details: LOX IMVI, read-out: Activity
Method in brief: (§2)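 Single-dose screen in the NCI 60-cell-line panel at one final concentration of 10 µM. Two-day drug exposure with a sulforhodamine B endpoint. Values are growth percent for each cell line.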

[5] = Growth inhibition of human UACC62 cells assessed as cell growth at 10 uM incubated for 48 hrs by sulforhodamine B assay relative to control; details: UACC-62, 48 h, read-out: Activity
Method in brief: (§3)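 NCI 60-cell line standard protocol, one-dose screen: single final concentration 10 µM, 2-day drug exposure, sulforhodamine B (SRB) endpoint; read-out is growth percent relative to untreated control.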

[6] = Growth inhibition of human TK10 cells assessed as cell growth at 10 uM incubated for 48 hrs by sulforhodamine B assay relative to control; details: TK-10, 48 h, read-out: Activity; method in brief: as §3
[7] = tested on: MCF7; experiment: Growth inhibition of human MCF7 cells assessed as cell growth at 10 uM incubated for 48 hrs by sulforhodamine B assay relative to control; details: MCF7, 48 h, read-out: Activity; method in brief: as §1
[8] = tested on: MDA-MB-231; experiment: Growth inhibition of human MDA-MB-231 cells assessed as cell growth at 10 uM incubated for 48 hrs by sulforhodamine B assay relative to control; details: MDA-MB-231, 48 h, read-out: Activity; method in brief: as §1
[9] = Growth inhibition of human BT549 cells assessed as cell growth at 10 uM incubated for 48 hrs by sulforhodamine B assay relative to control; details: BT-549, 48 h, read-out: Activity; method in brief: as §1
[10] = tested on: CCRF-CEM; experiment: Growth inhibition of human CCRF-CEM cells assessed as cell growth at 10 uM incubated for 48 hrs by sulforhodamine B assay relative to control; details: read-out: Activity; method in brief: as §2
[11] = tested on: CCRF-CEM; experiment: Growth inhibition of human CCRF-CEM cells incubated for 48 hrs by sulforhodamine B assay; details: for CC50: read-out: pLC50 (the source's name) (converted); for TGI: read-out: pTGI (converted)
Method in brief: (§4)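 NCI 60-cell-line panel, standard protocol. Cells exposed to compound for two days, growth read by sulforhodamine B staining. Tested at five 10-fold dilutions, top concentration 100 µM, to give dose-response curves.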

[12] = Growth inhibition of human HL-60(TB) cells incubated for 48 hrs by sulforhodamine B assay; details: HL-60, 48 h; for CC50: read-out: pLC50 (the source's name) (converted); for TGI: read-out: pTGI (converted); method in brief: as §4
[13] = tested on: NCI-H23; experiment: Growth inhibition of human NCI-H23 cells incubated for 48 hrs by sulforhodamine B assay; details: NCI-H23, 48 h; for TGI: read-out: pTGI (converted); method in brief: as §4
[14] = Growth inhibition of human SF295 cells incubated for 48 hrs by sulforhodamine B assay; details: SF-295, 48 h; for TGI: read-out: pTGI (converted); method in brief: as §4
[15] = Growth inhibition of human SNB19 cells incubated for 48 hrs by sulforhodamine B assay; details: SNB-19, 48 h; for CC50: read-out: pLC50 (the source's name) (converted); for TGI: read-out: pTGI (converted)
Method in brief: (§5)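 Tested in the standard NCI 60-cell-line protocol with two-day drug exposure and a sulforhodamine B endpoint. Compounds were first screened at a single final concentration of 10 µM, reported as growth percent. They were then run as five 10-fold dilutions starting from a high concentration of 100 µM to give dose-response curves.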

[16] = Growth inhibition of human SNB75 cells incubated for 48 hrs by sulforhodamine B assay; details: SNB-75, 48 h; for TGI: read-out: pTGI (converted); method in brief: as §5
[17] = tested on: SK-MEL-5; experiment: Growth inhibition of human SK-MEL-5 cells incubated for 48 hrs by sulforhodamine B assay; details: SK-MEL-5, 48 h; for TGI: read-out: pTGI (converted); method in brief: as §4
[18] = Growth inhibition of human TK10 cells incubated for 48 hrs by sulforhodamine B assay; details: TK-10, 48 h; for CC50: read-out: pLC50 (the source's name) (converted); for TGI: read-out: pTGI (converted); method in brief: as §5
[19] = tested on: MDA-MB-468; experiment: Growth inhibition of human MDA-MB-468 cells incubated for 48 hrs by sulforhodamine B assay; details: MDA-MB-468, 48 h; for CC50: read-out: pLC50 (the source's name) (converted); for TGI: read-out: pTGI (converted); method in brief: as §4
[20] = Growth inhibition of human MOLT4 cells assessed as cell growth at 10 uM incubated for 48 hrs by sulforhodamine B assay relative to control; details: MOLT-4, 48 h, read-out: Activity; method in brief: as §1
[21] = tested on: A549; experiment: Growth inhibition of human A549/ATCC cells assessed as cell growth at 10 uM incubated for 48 hrs by sulforhodamine B assay relative to control; details: A549, 48 h, read-out: Activity; method in brief: as §1
[22] = Growth inhibition of human HOP62 cells assessed as cell growth at 10 uM incubated for 48 hrs by sulforhodamine B assay relative to control; details: HOP-62, 48 h, read-out: Activity; method in brief: as §1
[23] = tested on: NCI-H226; experiment: Growth inhibition of human NCI-H226 cells assessed as cell growth at 10 uM incubated for 48 hrs by sulforhodamine B assay relative to control; details: NCI-H226, 48 h, read-out: Activity; method in brief: as §1
[24] = tested on: NCI-H23; experiment: Growth inhibition of human NCI-H23 cells assessed as cell growth at 10 uM incubated for 48 hrs by sulforhodamine B assay relative to control; details: NCI-H23, 48 h, read-out: Activity; method in brief: as §1
[25] = Growth inhibition of human HCT116 cells assessed as cell growth at 10 uM incubated for 48 hrs by sulforhodamine B assay relative to control; details: HCT-116, 48 h, read-out: Activity; method in brief: as §1
[26] = Growth inhibition of human RXF393 cells incubated for 48 hrs by sulforhodamine B assay; details: RXF 393, 48 h
Method in brief: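 Run in the NCI 60-cell-line protocol, with 2-day drug exposure and sulforhodamine B read-out. Dose-response testing used five 10-fold dilutions starting from a high concentration of 100 µM.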

[27] = Growth inhibition of human RPMI8226 cells assessed as cell growth at 10 uM incubated for 48 hrs by sulforhodamine B assay relative to control; details: RPMI-8226, 48 h, read-out: Activity; method in brief: as §1

## C/C(=C\C(=O)O[C@H]1[C@@H]2[C@H](C)CC[C@H]2[C@]2(C)O[C@@]1(C(C)C)C[C@H]2NC(=O)CO)c1ccccc1
[1]
  growth at 10 µM: 112%
[2]
  growth at 10 µM: 97.8%
[3]
  growth at 10 µM: 102%
[4]
  growth at 10 µM: 100%
[5]
  growth at 10 µM: 102%
[6]
  growth at 10 µM: 109%
[7]
  growth at 10 µM: 89.7%
[8]
  growth at 10 µM: 99.6%
[9]
  growth at 10 µM: 117%
[10]
  growth at 10 µM: 94.1%
[11]
  GI50: 25.1 µM
  CC50: > 100 µM
  TGI: 77.6 µM
[12]
  GI50: 17.8 µM
  CC50: > 100 µM
  TGI: 61.7 µM
[13]
  GI50: 38.9 µM
  LC50: > 100 µM
  TGI: > 100 µM
[14]
  GI50: 36.3 µM
  LC50 (concentration causing 50% net cell kill): > 100 µM
  TGI: > 100 µM
[15]
  GI50: 74.1 µM
  CC50: > 100 µM
  TGI: > 100 µM
[16]
  GI50: 12.3 µM
  LC50: > 100 µM
  TGI: > 100 µM
[17]
  GI50: 19.5 µM
  LC50: 95.5 µM
  TGI: 43.7 µM
[18]
  GI50: 83.2 µM
  CC50: > 100 µM
  TGI: > 100 µM
[19]
  GI50: 28.8 µM
  CC50: > 100 µM
  TGI: > 100 µM
[20]
  growth at 10 µM: 125%
[21]
  growth at 10 µM: 84.1%
[22]
  growth at 10 µM: 97.6%
[23]
  growth at 10 µM: 90.7%
[24]
  growth at 10 µM: 97.7%
[25]
  growth at 10 µM: 101%

## CC(C)[C@@]12C[C@@H](NC(=O)CO)[C@@](C)(O1)[C@@H]1CC[C@@H](C)[C@H]1[C@@H]2OC(=O)/C=C/c1ccccc1
[1]
  growth at 10 µM: 111%
[2]
  growth at 10 µM: 90.6%
[3]
  growth at 10 µM: 59.6%
[4]
  growth at 10 µM: 102%
[5]
  growth at 10 µM: 92.1%
[6]
  growth at 10 µM: 102%
[7]
  growth at 10 µM: 94.4%
[8]
  growth at 10 µM: 97.2%
[9]
  growth at 10 µM: 84.9%
[10]
  growth at 10 µM: 99.8%
[11]
  GI50: 14.1 µM
  CC50: > 50.1 µM
  TGI: > 50.1 µM
[12]
  GI50: 14.5 µM
  CC50: > 50.1 µM
  TGI: 37.2 µM
[13]
  GI50: 14.8 µM
  LC50: > 50.1 µM
  TGI: > 50.1 µM
[14]
  GI50: 18.6 µM
  LC50 (concentration causing 50% net cell kill): > 50.1 µM
  TGI: > 50.1 µM
[15]
  GI50: 24.5 µM
  CC50: > 50.1 µM
  TGI: > 50.1 µM
[16]
  GI50: 9.77 µM
  LC50: > 50.1 µM
  TGI: 43.7 µM
[17]
  GI50: 12.9 µM
  LC50: > 50.1 µM
  TGI: 42.7 µM
[26]
  GI50: 2.09 µM
[26]; read-out: pLC50 (the source's name) (converted)
  CC50: > 50.1 µM
[26]; read-out: pTGI (converted)
  TGI: 24.5 µM
[18]
  GI50: 28.8 µM
  CC50: > 50.1 µM
  TGI: > 50.1 µM
[19]
  GI50: 12.3 µM
  CC50: > 50.1 µM
  TGI: > 50.1 µM
[20]
  growth at 10 µM: 76%
[27]
  growth at 10 µM: 90.6%
[21]
  growth at 10 µM: 91.7%
[22]
  growth at 10 µM: 86.8%
[23]
  growth at 10 µM: 90.8%
[24]
  growth at 10 µM: 81.9%
[25]
  growth at 10 µM: 85.8%
